Measured values as given in ChEMBL document CHEMBL1122328, “Hypolipidemic activity of phthalimide derivatives. 2. N-phenylphthalimide and derivatives” (1983).

Legend:
Format in all cases: functional
[1] = system: Mus musculus; assay: Effect on Serum cholesterol levels on CF1 male mice at a dose of 20 (mg/kg)/day after 16 days
In short: (§1)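 CF1 male mice (~25 g), drug suspended in 1% carboxymethylcellulose in water, given ip daily for 16 days; n = 6; vehicle control. Tail-vein blood on days 9 and 16, serum cholesterol by modified Liebermann–Burchard reaction; day-14 serum triglyceride by commercial kit; expressed as % control.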

[2] = system: Mus musculus; assay: Effect on Serum cholesterol levels on CF1 male mice at a dose of 20 (mg/kg)/day after 9 days; in short: as §1
[3] = system: Mus musculus; assay: Effect on Serum triglyceride levels on CF1 male mice at a dose of 20 (mg/kg)/day after 14 days; in short: as §1

CCc1ccccc1N1C(=O)c2ccccc2C1=O
Serum cholesterol (% of control) [1]: 103%
Control [2]: 88%
Control [3]: 92%

CCOC(=O)C(C)(C)Oc1ccc(Cl)cc1 [CLOFIBRATE]
Serum cholesterol (% of control) [1]: 96%
Control [2]: 98%
Control [3]: 91%

O=C1c2ccccc2C(=O)N1c1ccccc1 [N-PHENYL-PHTHALIMIDE]
Serum cholesterol (% of control) [1]: 57%
Control [2]: 92%
Control [3]: 61%

CC(=O)c1ccc(N2C(=O)c3ccccc3C2=O)cc1
Serum cholesterol (% of control) [1]: 55%
Control [2]: 83%
Control [3]: 66%

O=C1NC(=O)c2ccccc21 [PHTHALIMIDE]
Serum cholesterol (% of control) [1]: 57%
Control [2]: 63%
Control [3]: 44%

O=C(O)c1cccc(N2C(=O)c3ccccc3C2=O)c1
Serum cholesterol (% of control) [1]: 69%
Control [2]: 81%
Control [3]: 71%

O=C(O)c1ccc(N2C(=O)c3ccccc3C2=O)cc1
Serum cholesterol (% of control) [1]: 53%
Control [2]: 89%
Control [3]: 58%

CC(=O)c1cccc(N2C(=O)c3ccccc3C2=O)c1
Serum cholesterol (% of control) [1]: 84%
Control [2]: 87%
Control [3]: 74%

O=C(O)c1ccccc1N1C(=O)c2ccccc2C1=O [N-PHTHALOYLANTHRANILIC ACID]
Serum cholesterol (% of control) [1]: 77%
Control [2]: 92%
Control [3]: 78%

CCc1cccc(N2C(=O)c3ccccc3C2=O)c1
Serum cholesterol (% of control) [1]: 82%
Control [2]: 89%
Control [3]: 95%

CCc1ccc(N2C(=O)c3ccccc3C2=O)cc1
Serum cholesterol (% of control) [1]: 89%
Control [2]: 89%
Control [3]: 96%
